Laboratory results: ChEMBL document CHEMBL1136049, “Synthesis of syn- and anti-1-amino-3-[18F]fluoromethyl-cyclobutane-1-carboxylic acid (FMACBC), potential PET ligands for tumor detection” (J Med Chem, 2002)

How the values were obtained:
Rattus norvegicus [1] = species on record: Rattus norvegicus; test: Radioactivity distribution in heart of normal fischer rat after injection of syn-[18F]-FMACBC after 120 min.; type: ADME, organism-based; conditions: in vivo, 2 h
Procedure, shortened: (§1)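 Male Fischer 344 rats (200–250 g), normal, fed ad libitum, given ~85 μCi of 18F tracer in 0.3 mL sterile water IV through a tail vein catheter. Anesthesia was ketamine:xylazine IM. Groups of four were killed at 5, 30, 60 and 120 min. Tissues were weighed and gamma-counted against dose standards, decay-corrected, and expressed as mean % injected dose per gram.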

Rattus norvegicus [2] = species on record: Rattus norvegicus; test: Radioactivity distribution in heart of tumor-bearing fischer rat after injection of anti-[18F]FMACBC after 5 min; type: ADME, organism-based; conditions: in vivo
Procedure, shortened: (§2)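 Male Fischer 344 rats carrying intracranial rat 9L gliosarcoma, made by stereotaxic injection of 4 × 10^4 cells 17–19 days before. Awake restrained rats received ~35 μCi of 18F tracer in 0.3 mL sterile water IV by tail vein and were killed at 5, 60 or 120 min, n = 3–5. Tissues were weighed, gamma-counted, decay-corrected and expressed as % injected dose per gram.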

Rattus norvegicus [3] = species on record: Rattus norvegicus; test: Radioactivity distribution in bone of tumor-bearing fischer rat after injection of anti-[18F]FMACBC after 120 min; type: ADME, organism-based, Bone element; conditions: in vivo, 2 h; procedure, shortened: as §2
Rattus norvegicus [4] = species on record: Rattus norvegicus; test: Radioactivity distribution in muscle of tumor-bearing fischer rat after injection of syn-[18F]-FMACBC after 60 min; type: ADME, organism-based, Muscle tissue; conditions: in vivo, 1 h
Procedure, shortened: (§3)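 Male Fischer 344 rats with intracranial 9L gliosarcoma (4 × 10^4 cells stereotaxically implanted; used 17–19 days after implantation). About 35 μCi tracer in 0.3 mL sterile water was given by tail vein to awake, restrained rats. Rats were killed at 5, 60 or 120 min. Tissues, tumor and contralateral brain were weighed and gamma counted, decay-corrected, and expressed as %ID/g; n = 3–5 per time point.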

Rattus norvegicus [5] = species on record: Rattus norvegicus; test: Radioactivity distribution in tumor of tumor-bearing fischer rat after injection of syn-[18F]-FMACBC after 5 min; type: ADME, organism-based; conditions: in vivo; procedure, shortened: as §3
Rattus norvegicus [6] = species on record: Rattus norvegicus; test: Radioactivity distribution in spleen of normal fischer rat after injection of anti-[18F]FMACBC after 5 min.; type: ADME, organism-based; conditions: in vivo
Procedure, shortened: (§4)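 Normal male Fischer 344 rats (200–250 g) were anesthetised with ketamine:xylazine i.m. and given about 85 μCi tracer in 0.3 mL sterile water via a tail vein catheter. Groups of four were killed at 5, 30, 60 and 120 min. Selected tissues were weighed and gamma counted with dose standards, decay-corrected, and expressed as mean %ID/g.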

Rattus norvegicus [7] = species on record: Rattus norvegicus; test: Radioactivity distribution in blood of normal fischer rat after injection of anti-[18F]FMACBC after 60 min.; type: ADME, organism-based; conditions: in vivo, 1 h; procedure, shortened: as §1
Rattus norvegicus [8] = species on record: Rattus norvegicus; test: Radioactivity distribution in bone of normal fischer rat after injection of syn-[18F]-FMACBC after 120 min.; type: ADME, organism-based, Bone element; conditions: in vivo, 2 h; procedure, shortened: as §1
Rattus norvegicus [9] = species on record: Rattus norvegicus; test: Radioactivity distribution in testis of normal fischer rat after injection of syn-[18F]-FMACBC after 5 min.; type: ADME, organism-based; conditions: in vivo; procedure, shortened: as §4
Rattus norvegicus [10] = species on record: Rattus norvegicus; test: Radioactivity distribution in testis of normal fischer rat after injection of anti-[18F]FMACBC after 5 min.; type: ADME, organism-based; conditions: in vivo; procedure, shortened: as §4
Rattus norvegicus [11] = species on record: Rattus norvegicus; test: Radioactivity distribution in liver of tumor-bearing fischer rat after injection of anti-[18F]FMACBC after 5 min; type: ADME, organism-based; conditions: in vivo; procedure, shortened: as §3
Rattus norvegicus [12] = species on record: Rattus norvegicus; test: Radioactivity distribution in testis of tumor-bearing fischer rat after injection of syn-[18F]-FMACBC after 60 min; type: ADME, organism-based; conditions: in vivo, 1 h; procedure, shortened: as §3
Rattus norvegicus [13] = species on record: Rattus norvegicus; test: Radioactivity distribution in liver of normal fischer rat after injection of syn-[18F]-FMACBC after 5 min.; type: ADME, organism-based; conditions: in vivo; procedure, shortened: as §1
Rattus norvegicus [14] = species on record: Rattus norvegicus; test: Radioactivity distribution in kidney of normal fischer rat after injection of syn-[18F]-FMACBC after 5 min.; type: ADME, organism-based; conditions: in vivo; procedure, shortened: as §1
Rattus norvegicus [15] = species on record: Rattus norvegicus; test: Radioactivity distribution in blood of tumor-bearing fischer rat after injection of anti-[18F]FMACBC after 5 min; type: ADME, organism-based; conditions: in vivo; procedure, shortened: as §2
Rattus norvegicus [16] = species on record: Rattus norvegicus; test: Radioactivity distribution in lung of tumor-bearing fischer rat after injection of syn-[18F]-FMACBC after 60 min; type: ADME, organism-based; conditions: in vivo, 1 h; procedure, shortened: as §3
Rattus norvegicus [17] = species on record: Rattus norvegicus; test: Radioactivity distribution in blood of normal fischer rat after injection of syn-[18F]-FMACBC after 5 min.; type: ADME, organism-based; conditions: in vivo; procedure, shortened: as §1
Rattus norvegicus [18] = species on record: Rattus norvegicus; test: Radioactivity distribution in bone of tumor-bearing fischer rat after injection of syn-[18F]-FMACBC after 5 min; type: ADME, organism-based, Bone element; conditions: in vivo; procedure, shortened: as §2
Rattus norvegicus [19] = species on record: Rattus norvegicus; test: Radioactivity distribution in heart of tumor-bearing fischer rat after injection of syn-[18F]-FMACBC after 120 min; type: ADME, organism-based; conditions: in vivo, 2 h; procedure, shortened: as §2
Rattus norvegicus [20] = species on record: Rattus norvegicus; test: Radioactivity distribution in testis of tumor-bearing fischer rat after injection of anti-[18F]FMACBC after 120 min; type: ADME, organism-based; conditions: in vivo, 2 h; procedure, shortened: as §3
Rattus norvegicus [21] = species on record: Rattus norvegicus; test: Radioactivity distribution in pancreas of normal fischer rat after injection of anti-[18F]FMACBC after 120 min.; type: ADME, organism-based; conditions: in vivo, 2 h; procedure, shortened: as §4
Rattus norvegicus [22] = species on record: Rattus norvegicus; test: Radioactivity distribution in heart of tumor-bearing fischer rat after injection of anti-[18F]FMACBC after 120 min; type: ADME, organism-based; conditions: in vivo, 2 h; procedure, shortened: as §2
Rattus norvegicus [23] = species on record: Rattus norvegicus; test: Radioactivity distribution in kidney of normal fischer rat after injection of syn-[18F]-FMACBC after 60 min.; type: ADME, organism-based; conditions: in vivo, 1 h; procedure, shortened: as §1
Rattus norvegicus [24] = species on record: Rattus norvegicus; test: Radioactivity distribution in brain of tumor-bearing fischer rat after injection of anti-[18F]FMACBC after 120 min; type: ADME, organism-based; conditions: in vivo, 2 h; procedure, shortened: as §2
Rattus norvegicus [25] = species on record: Rattus norvegicus; test: Radioactivity distribution in kidney of normal fischer rat after injection of syn-[18F]-FMACBC after 120 min.; type: ADME, organism-based; conditions: in vivo, 2 h; procedure, shortened: as §1
Rattus norvegicus [26] = species on record: Rattus norvegicus; test: Radioactivity distribution in testis of tumor-bearing fischer rat after injection of syn-[18F]-FMACBC after 5 min; type: ADME, organism-based; conditions: in vivo; procedure, shortened: as §3
Rattus norvegicus [27] = species on record: Rattus norvegicus; test: Radioactivity distribution in brain of tumor-bearing fischer rat after injection of syn-[18F]-FMACBC after 60 min; type: ADME, organism-based; conditions: in vivo, 1 h; procedure, shortened: as §2
Rattus norvegicus [28] = species on record: Rattus norvegicus; test: Radioactivity distribution in testis of tumor-bearing fischer rat after injection of anti-[18F]FMACBC after 5 min; type: ADME, organism-based; conditions: in vivo; procedure, shortened: as §3
Rattus norvegicus [29] = species on record: Rattus norvegicus; test: Radioactivity distribution in testis of normal fischer rat after injection of anti-[18F]FMACBC after 30 min.; type: ADME, organism-based; conditions: in vivo, 0.5 h; procedure, shortened: as §4
Rattus norvegicus [30] = species on record: Rattus norvegicus; test: Radioactivity distribution in heart of tumor-bearing fischer rat after injection of syn-[18F]-FMACBC after 60 min; type: ADME, organism-based; conditions: in vivo, 1 h; procedure, shortened: as §2
Rattus norvegicus [31] = species on record: Rattus norvegicus; test: Radioactivity distribution in liver of tumor-bearing fischer rat after injection of syn-[18F]-FMACBC after 5 min; type: ADME, organism-based; conditions: in vivo; procedure, shortened: as §3
Rattus norvegicus [32] = species on record: Rattus norvegicus; test: Radioactivity distribution in pancreas of normal fischer rat after injection of anti-[18F]FMACBC after 5 min.; type: ADME, organism-based; conditions: in vivo; procedure, shortened: as §4
Rattus norvegicus [33] = species on record: Rattus norvegicus; test: Radioactivity distribution in muscle of normal fischer rat after injection of anti-[18F]FMACBC after 5 min.; type: ADME, organism-based, Muscle tissue; conditions: in vivo; procedure, shortened: as §4
Rattus norvegicus [34] = species on record: Rattus norvegicus; test: Radioactivity distribution in heart of tumor-bearing fischer rat after injection of anti-[18F]FMACBC after 60 min; type: ADME, organism-based; conditions: in vivo, 1 h; procedure, shortened: as §2
Rattus norvegicus [35] = species on record: Rattus norvegicus; test: Radioactivity distribution in muscle of normal fischer rat after injection of syn-[18F]-FMACBC after 5 min.; type: ADME, organism-based, Muscle tissue; conditions: in vivo; procedure, shortened: as §4
Rattus norvegicus [36] = species on record: Rattus norvegicus; test: Radioactivity distribution in spleen of normal fischer rat after injection of anti-[18F]FMACBC after 60 min.; type: ADME, organism-based; conditions: in vivo, 1 h; procedure, shortened: as §4
Rattus norvegicus [37] = species on record: Rattus norvegicus; test: Radioactivity distribution in brain of tumor-bearing fischer rat after injection of syn-[18F]-FMACBC after 120 min; type: ADME, organism-based; conditions: in vivo, 2 h; procedure, shortened: as §2
Rattus norvegicus [38] = species on record: Rattus norvegicus; test: Radioactivity distribution in blood of normal fischer rat after injection of syn-[18F]-FMACBC after 30 min.; type: ADME, organism-based; conditions: in vivo, 0.5 h; procedure, shortened: as §1
Rattus norvegicus [39] = species on record: Rattus norvegicus; test: Radioactivity distribution in bone of normal fischer rat after injection of anti-[18F]FMACBC after 5 min.; type: ADME, organism-based, Bone element; conditions: in vivo; procedure, shortened: as §1
Rattus norvegicus [40] = species on record: Rattus norvegicus; test: Radioactivity distribution in bone of tumor-bearing fischer rat after injection of syn-[18F]-FMACBC after 120 min; type: ADME, organism-based, Bone element; conditions: in vivo, 2 h; procedure, shortened: as §2
Rattus norvegicus [41] = species on record: Rattus norvegicus; test: Radioactivity distribution in heart of normal fischer rat after injection of syn-[18F]-FMACBC after 5 min.; type: ADME, organism-based; conditions: in vivo; procedure, shortened: as §1

SMILES: N[C@]1(C(=O)O)C[C@@H](CF)C1
- ID/g (Rattus norvegicus [1]): 0.6%
- ID/g (Rattus norvegicus [2]): 0.58%
- ID/g (Rattus norvegicus [3]): 0.19%
- ID/g (Rattus norvegicus [4]): 0.54%
- ID/g (Rattus norvegicus [5]): 1.16%
- ID/g (Rattus norvegicus [6]): 1.03%
- ID/g (Rattus norvegicus [7]): 0.33%
- ID/g (Rattus norvegicus [8]): 0.32%
- ID/g (Rattus norvegicus [9]): 0.32%
- ID/g (Rattus norvegicus [10]): 0.24%
- ID/g (Rattus norvegicus [11]): 0.87%
- ID/g (Rattus norvegicus [12]): 0.22%
- ID/g (Rattus norvegicus [13]): 0.66%
- ID/g (Rattus norvegicus [14]): 0.57%
- ID/g (Rattus norvegicus [15]): 0.51%
- ID/g (Rattus norvegicus [16]): 0.31%
- ID/g (Rattus norvegicus [17]): 0.53%
- ID/g (Rattus norvegicus [18]): 0.26%
- ID/g (Rattus norvegicus [19]): 0.33%
- ID/g (Rattus norvegicus [20]): 0.23%
- ID/g (Rattus norvegicus [21]): 4.09%
- ID/g (Rattus norvegicus [22]): 0.52%
- ID/g (Rattus norvegicus [23]): 0.45%
- ID/g (Rattus norvegicus [24]): 0.28%
- ID/g (Rattus norvegicus [25]): 0.46%
- ID/g (Rattus norvegicus [26]): 0.19%
- ID/g (Rattus norvegicus [27]): 0.23%
- ID/g (Rattus norvegicus [28]): 0.23%
- ID/g (Rattus norvegicus [29]): 0.25%
- ID/g (Rattus norvegicus [30]): 0.44%
- ID/g (Rattus norvegicus [31]): 0.64%
- ID/g (Rattus norvegicus [32]): 2.56%
- ID/g (Rattus norvegicus [33]): 0.46%
- ID/g (Rattus norvegicus [34]): 0.63%
- ID/g (Rattus norvegicus [35]): 0.46%
- ID/g (Rattus norvegicus [36]): 0.48%
- ID/g (Rattus norvegicus [37]): 0.27%
- ID/g (Rattus norvegicus [38]): 0.33%
- ID/g (Rattus norvegicus [39]): 0.52%
- ID/g (Rattus norvegicus [40]): 0.13%
- ID/g (Rattus norvegicus [41]): 0.63%
